# Assay results from ChEMBL document CHEMBL4152203, “Antiproliferative hydrogen sulfide releasing evodiamine derivatives and their apoptosis inducing properties” (Eur J Med Chem, 2018).
# Activity calls are given as the source filed them. No cut-off for these calls is given here.
# What was measured:
# [1] = test system: HL-60; assay: Induction of apoptosis in human HL60 cells assessed as upregulation of caspase3 level at 0.3 to 1.2 uM after 48 hrs by Western blot analysis; format: functional, cell-based
# Outline: (§1)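 HL-60 treated in triplicate with 0.3, 0.6 or 1.2 μM compound; exposure is 72 h in the methods and 48 h in the legend. Lysates were run on 10% SDS-PAGE, transferred to nitrocellulose, blocked in 5% milk, and probed overnight at 4 °C with monoclonal antibodies (Bcl-2, Bax, cytochrome c, caspase-9/-3, p53, cyclin B1, cdc2). ECL detection; densitometry relative to GAPDH.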
# [2] = test system: HL-60; assay: Induction of apoptosis in human HL60 cells assessed as increase in Bax level at 0.3 to 1.2 uM after 48 hrs by Western blot analysis; format: functional, cell-based; outline: as §1
# [3] = test system: PBMC; assay: Antiproliferative activity against human PBMC cells after 72 hrs by MTT assay; format: cell-based
# Outline: (§2)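 Cells seeded and pre-incubated 24 h at 37 °C, 5% CO2, then exposed to compounds for 72 h. MTT (5 mg/mL stock) added for 4 h, formazan dissolved in DMSO for 10 min at room temperature, absorbance read at 570 nm. 0.1% DMSO as negative and 5-FU as positive reference. IC50 derived from inhibition ratios; mean ± SD of three independent experiments.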
# [4] = test system: HL-60; assay: Cell cycle arrest in human HL60 cells assessed as accumulation at S phase at 0.6 uM after 48 hrs by propidium iodide/RNase A staining-based flow cytometric analysis (reference value: 24.06%); format: functional
# [5] = test system: HL-60; assay: Cell cycle arrest in human HL60 cells assessed as accumulation at S phase at 1.2 uM after 48 hrs by propidium iodide/RNase A staining-based flow cytometric analysis (reference value: 24.06%); format: functional
# [6] = test system: HL-60; assay: Induction of apoptosis in human HL60 cells assessed as early apoptotic cells at 1.2 uM after 48 hrs by Annexin V-FITC/propidium iodide staining-based flow cytometric analysis (reference value: 2.31%); format: functional
# [7] = test system: HL-60; assay: Induction of apoptosis in human HL60 cells assessed as early apoptotic cells at 0.3 uM after 48 hrs by Annexin V-FITC/propidium iodide staining-based flow cytometric analysis (reference value: 2.31%); format: functional
# [8] = test system: HL-60; assay: Cell cycle arrest in human HL60 cells assessed as accumulation at G1 phase at 0.6 uM after 48 hrs by propidium iodide/RNase A staining-based flow cytometric analysis (reference value: 65.75%); format: functional
# [9] = test system: HL-60; assay: Induction of apoptosis in human HL60 cells assessed as morphological changes by measuring nuclear fragmentation at 0.3 to 1.2 uM after 48 hrs by Hoechst 33258 staining-based fluorescence microscopic analysis; format: functional, cell-based
# Outline: (§3)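 HL-60 pre-incubated 24 h, then treated 48 h with 0, 0.3, 0.6 or 1.2 μM compound or vehicle. Cells were harvested, washed twice in PBS, stained with Hoechst 33258 (2 mg/mL in PBS) for 15 min at room temperature in darkness, washed, mounted and examined by fluorescence microscopy with a DAPI filter.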
# [10] = test system: HL-60; assay: Induction of apoptosis in human HL60 cells assessed as decrease in cdc2 protein expression level at 0.3 to 1.2 uM after 48 hrs by Western blot analysis; format: functional, cell-based; outline: as §1
# [11] = test system: HL-60; assay: Induction of apoptosis in human HL60 cells assessed as viable cells at 1.2 uM after 48 hrs by Annexin V-FITC/propidium iodide staining-based flow cytometric analysis (reference value: 95.56%); format: functional; conditions: HL-60, 48 h, read-out: Activity
# [12] = test system: HL-60; assay: Induction of apoptosis in human HL60 cells assessed as necrotic cells at 0.3 uM after 48 hrs by Annexin V-FITC/propidium iodide staining-based flow cytometric analysis (reference value: 0.02%); format: functional
# [13] = test system: HL-60; assay: Induction of apoptosis in human HL60 cells assessed as increase in p53 protein level at 0.3 to 1.2 uM after 48 hrs by Western blot analysis; format: functional, cell-based; outline: as §1
# [14] = test system: HL-60; assay: Induction of apoptosis in human HL60 cells assessed as decrease in cyclin B1 protein expression level at 0.3 to 1.2 uM after 48 hrs by Western blot analysis; format: functional, cell-based; outline: as §1
# [15] = test system: SGC-7901; assay: Antiproliferative activity against human SGC7901 cells after 72 hrs by MTT assay; format: functional, cell-based; conditions: SGC-7901, 72 h; outline: as §2
# [16] = test system: HL-60; assay: Cell cycle arrest in human HL60 cells assessed as accumulation at G1 phase at 1.2 uM after 48 hrs by propidium iodide/RNase A staining-based flow cytometric analysis (reference value: 65.75%); format: functional
# [17] = test system: HL-60; assay: Induction of apoptosis in human HL60 cells assessed as downregulation of Bcl2 expression at 0.3 to 1.2 uM after 48 hrs by Western blot analysis; format: functional, cell-based; outline: as §1
# [18] = test system: HL-60; assay: Induction of apoptosis in human HL60 cells assessed as early apoptotic cells at 0.6 uM after 48 hrs by Annexin V-FITC/propidium iodide staining-based flow cytometric analysis (reference value: 1.11%); format: functional
# [19] = test system: HL-60; assay: Induction of apoptosis in human HL60 cells assessed as early apoptotic cells at 1.2 uM after 48 hrs by Annexin V-FITC/propidium iodide staining-based flow cytometric analysis (reference value: 1.11%); format: functional
# [20] = test system: MCF7; assay: Antiproliferative activity against human MCF7 cells after 72 hrs by MTT assay; format: functional, cell-based; conditions: MCF7, 72 h; outline: as §2
# [21] = test system: HL-60; assay: Induction of mitochondrial membrane potential loss in human HL60 cells assessed as cell population with mitochondrial membrane potential collapse at 1.2 uM after 48 hrs by JC1 staining-based flow cytometry analysis (reference value: 7.65%); format: functional
# [22] = test system: HL-60; assay: Induction of apoptosis in human HL60 cells assessed as increase in cytosolic cytochrome c level at 0.3 to 1.2 uM after 48 hrs by Western blot analysis; format: functional, cell-based; outline: as §1
# [23] = test system: HL-60; assay: Induction of mitochondrial membrane potential loss in human HL60 cells assessed as cell population with mitochondrial membrane potential collapse at 0.6 uM after 48 hrs by JC1 staining-based flow cytometry analysis (reference value: 7.65%); format: functional
# [24] = test system: HL-60; assay: Antiproliferative activity against human HL60 cells after 72 hrs by MTT assay; format: functional, cell-based; conditions: HL-60, 72 h; outline: as §2
# [25] = test system: HL-60; assay: Induction of apoptosis in human HL60 cells assessed as necrotic cells at 1.2 uM after 48 hrs by Annexin V-FITC/propidium iodide staining-based flow cytometric analysis (reference value: 0.02%); format: functional
# [26] = test system: HL-60; assay: Induction of apoptosis in human HL60 cells assessed as morphological changes by measuring chromatin condensation at 0.3 to 1.2 uM after 48 hrs by Hoechst 33258 staining-based fluorescence microscopic analysis; format: functional, cell-based; outline: as §3
# [27] = test system: HL-60; assay: Induction of apoptosis in human HL60 cells assessed as upregulation of caspase9 level at 0.3 to 1.2 uM after 48 hrs by Western blot analysis; format: functional, cell-based; outline: as §1
# [28] = test system: HL-60; assay: Induction of apoptosis in human HL60 cells assessed as apoptotic cells after 48 hrs by Annexin V-FITC/propidium iodide staining-based flow cytometric analysis; format: functional, cell-based
# [29] = test system: HL-60; assay: Cell cycle arrest in human HL60 cells assessed as accumulation at G2/M phase at 0.6 uM after 48 hrs by propidium iodide/RNase A staining-based flow cytometric analysis (reference value: 10.19%); format: functional
# [30] = test system: HL-60; assay: Induction of apoptosis in human HL60 cells assessed as necrotic cells at 0.6 uM after 48 hrs by Annexin V-FITC/propidium iodide staining-based flow cytometric analysis (reference value: 0.02%); format: functional
structure (smiles),measurement,setting,value
CN1c2ccccc2C(=O)N2CCc3c(n(CCCCC(=O)OCCCCOc4ccc(-c5cc(=S)ss5)cc4)c4ccccc34)C21 (stereo not given),Activity,[1],Active
same,Activity,[2],Active
same,IC50,[3],> 100 µM
same,Activity,[4],41.81%
same,Activity,[5],42.66%
same,Activity,[6],48.08%
same,Activity,[7],6.74%
same,Activity,[8],38.55%
same,Activity,[9],Active
same,Activity,[10],Active
same,viability at 1.2 µM,[11],39.2%
same,Activity,[12],0.06%
same,Activity,[13],Active
same,Activity,[14],Active
same,IC50,[15],> 50 µM
same,Activity,[16],35.32%
same,Activity,[17],Active
same,Activity,[18],15.56%
same,Activity,[19],12.6%
same,IC50,[20],44.8 µM
same,Activity,[21],35.01%
same,Activity,[22],Active
same,Activity,[23],21.32%
same,IC50,[24],0.58 µM
same,Activity,[25],0.11%
same,Activity,[26],Active
same,Activity,[27],Active
same,Activity,[28],Dose-dependent effect
same,Activity,[29],16.63%
same,Activity,[30],0.48%
